PPC-1+TRAIL kill: compounds killing PPC-1 cancer cells with TRAIL present, primary screen, TRAIL potentiator project, ATPLite luminescence, uHTS; PPC-1 cells + TRAIL, ATPLite viability luminescence; cell killing (% activity), % at 4 µM or 5 µM; 220,000 compounds, 0.41% hits;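 active = cell killing above 50% in the first pass at 4 µM, then a duplicate retest at 5 µM averaging 50% or more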;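 note: plate controls were cells with TRAIL plus DMSO for no effect and medium-only wells lacking cells for full effect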
FLuc act counter: FLuc activators, initial screening, artefact control for FLuc-dependent activation tests, biochemical, ATPlite luminescence; ATPlite luciferase biochemical, 10 min; 0 = ATP-free wells, 1 = DMSO control; activation factor at 10 µM; 200,000 tested, under 10 active; AID 1027, 2008;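 active = luciferase activation factor, scaled between plate controls, of at least 2 with compound at 10 µM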
Target sequence (P08659 whole entry, looked up): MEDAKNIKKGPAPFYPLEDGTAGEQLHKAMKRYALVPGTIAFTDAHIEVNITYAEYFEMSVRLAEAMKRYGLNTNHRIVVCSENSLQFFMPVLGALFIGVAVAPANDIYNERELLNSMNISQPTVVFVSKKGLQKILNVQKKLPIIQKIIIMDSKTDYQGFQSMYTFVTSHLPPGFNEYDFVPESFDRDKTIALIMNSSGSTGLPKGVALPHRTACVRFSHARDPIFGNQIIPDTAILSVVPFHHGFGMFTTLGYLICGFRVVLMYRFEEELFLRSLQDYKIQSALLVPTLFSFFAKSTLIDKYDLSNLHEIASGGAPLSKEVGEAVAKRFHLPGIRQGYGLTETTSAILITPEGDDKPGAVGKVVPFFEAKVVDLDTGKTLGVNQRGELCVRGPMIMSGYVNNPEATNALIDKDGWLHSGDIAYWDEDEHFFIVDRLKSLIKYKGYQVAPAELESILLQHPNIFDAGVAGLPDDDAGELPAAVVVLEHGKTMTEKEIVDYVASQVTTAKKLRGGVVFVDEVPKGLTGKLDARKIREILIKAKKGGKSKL
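System: cell-free luciferase reagent; medium: PBS as buffer for the ATP substrate; doses: test compounds dosed from 2 mM stocks in 100% DMSO; incubation: 10 min, room temperature; measured by: luminescence from luciferase reaction; read-out: luciferase activation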
FLuc inhib CS: firefly luciferase enzyme inhibitors, primary screen, artefact control for luciferase-based inhibitor screens, biochemical, luminescence, ATPLite. 10 min. inhibition, % at 10 µM. 200,000 compounds, 1.5% hits. AID 1006, 2008;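 active = inhibition above about 50% when tested at 10 µM, limit read from the data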
C8 TRAIL sens: viability loss with TRAIL in NB7+C8 cells, primary screen, TRAIL sensitizer project, cell-based, ATPlite luminescence; inhibition (viability loss, TRAIL sensitization), % at 10 µM; 360,000 compounds, 1% hits; AID 624354, 2012;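 active = compounds causing at least 50% loss of cell viability in the single-dose screen, relative to plate controls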
* hit, by the source's call; · = not tested or not shown. Hits are enriched below; roughly 1.6% of the tested compounds scored in any of these assays.

SMILES	PPC-1+TRAIL kill	FLuc act counter	FLuc inhib CS	C8 TRAIL sens
CC(OC(=O)[C@@H](NC(=O)OCc1ccccc1)C(C)C)C(=O)Nc1ccc(N2CCOCC2)cc1 (some centres not stated)	·	·	·	12.3
Cc1ccc(C(C#N)=Cc2ccc3c(c2)OCO3)cc1	·	·	·	56.0*
CC(C)c1ccc(/C=N/N2CCCCC2)cc1	9.0	0.3	65.8*	3.0
Cc1cccc(N2CCN(C(=O)CN3C(=O)NC4(CCCCCC4)C3=O)CC2)c1C	·	·	·	17.4
O=C(N/N=C/C(Cl)=C/c1ccccc1)c1cnccn1	15.7	0.4	56.0*	20.8
CCCN(C)C1CN(Cc2cn(Cc3ccccc3)nn2)S(=O)(=O)C1 (configuration not stated)	·	·	·	-19.2
CCn1cc(C(=O)NCC(OC)OC)c(=O)c2cc(S(=O)(=O)N3CCCC3)ccc21	·	·	·	13.6
CN(C)/C=C/C(=O)c1cnc(-c2ccc(Cl)cc2)s1	7.2	0.5	53.4*	29.1
O=C(N/N=C/c1ccc(F)cc1)c1ccc(Br)cc1	-16.6	0.8	18.9	-2.1
O=C(Nc1ccccc1N1CCCC1)c1cc(=O)[nH]c2ccccc12	·	·	·	-17.2
O=C(NCCc1ccccc1F)c1ccc2c(c1)OCCO2	·	·	·	91.5*
Nc1nc2ccc(Cl)cc2cc1C(=O)NCc1ccc(Oc2ccccc2)cc1	·	·	·	17.9
COc1ccc(N/C=C/C(=O)c2ccc(OC)c(OC)c2)cc1	-6.7	·	·	-9.2
CCN1CCN(C2=C(NS(=O)(=O)c3ccc(C)cc3)C(=O)c3ccccc3C2=O)CC1	·	·	·	52.0*
CCOc1ccc(N(C(=O)C2CCCO2)C2C=CS(=O)(=O)C2)cc1 (configuration not stated)	28.7	1.1	-5.8	-5.9
Nc1ccc2nc(-c3ccc(Cl)cc3)[nH]c2c1	45.2	0.2	75.3*	27.8
Cc1ccc(/C=C2\CCC(C3CCCC3)C2=O)cc1 (configuration not stated)	33.0	0.4	57.4*	6.1
CCN(CC)c1ccc(NC(=O)Nc2cccc(C(C)=O)c2)cc1	41.6	0.5	51.8*	32.2
CN(Cc1cnc2nc(N)nc(N)c2n1)c1ccc(C(=O)NC(CCC(=O)O)C(=O)O)cc1 (configuration not stated)	·	·	·	81.0*
Cc1ccc(-c2nc(NC(=O)c3nn(C)cc3[N+](=O)[O-])sc2C)cc1C	23.9	1.1	-9.4	94.7*
COc1ccc(-c2csc(C(O)c3ccc(F)c(OC)c3)n2)cc1 (configuration not stated)	·	·	·	24.8
CCCc1cc(=O)[nH]c(SCC(=O)N2CCCc3ccccc32)n1	-2.6	0.3	72.4*	20.6
CN(C)c1ccc(/C=C(\Cl)c2nc3ccccc3s2)cc1	24.7	0.4	64.2*	45.8
CCOc1ccc2nc(NC(=S)NCc3ccccc3)sc2c1	-3.3	1	-4.1	23.6
Cc1cc(C)n(-c2nc(N(c3ccccc3)c3ccccc3)nc(-n3nc(C)cc3C)n2)n1	-2.0	1	-4.4	75.8*
SMILES	PPC-1+TRAIL kill	FLuc act counter	FLuc inhib CS	C8 TRAIL sens
Cc1ccc(S(=O)(=O)N(C)C[C@@H]2Oc3ccc(NS(C)(=O)=O)cc3CC(=O)N([C@H](C)CO)C[C@@H]2C)cc1	·	·	·	-7.8
Clc1ccccc1OCc1nc(-c2ccccn2)no1	15.8	0.5	51.3*	28.2
O=C(c1cc(-c2ccc(F)cc2)on1)N1CCCCCC1	·	·	·	15.7
CN(NC(=O)c1ccc(Cl)cc1)c1nc(-c2ccccc2)nnc1C(F)(F)F	-17.4	1	-4.8	48.7*
O=c1cc(CN2CCN(Cc3ccc(F)cc3)C(CCO)C2)[nH]c2ccccc12 (configuration not stated)	·	·	·	3.5
O=S1(=O)CC(c2ccccc2)=NN=C(c2ccccc2)C1	·	·	·	74.6*
Cc1ccc(-c2nc(SC(C)C(=O)c3c(N)n(C)c(=O)n(C)c3=O)n[nH]2)cc1 (configuration not stated)	·	·	·	-3.9
Cc1cnc(C(=O)N(c2ccc(N3CCOCC3)cc2)C2C(=O)Nc3ccccc3N=C2c2ccc(F)cc2)cn1 (configuration not stated)	·	·	·	14.7
COCCNC(=S)N1CCC2CC1c1c(Cl)cccc12 (configuration not stated)	·	·	·	-3.0
Cc1ccn2c(C(=O)c3ccc(Cl)cc3)cnc2c1	5.4	0.5	52.1*	31.1
Cc1nnc(SCC(=O)Nc2cc(-c3cc(C)c(C)cc3C)nn2-c2ccccc2)s1	25.9	1.1	-6.3	-4.4
Cc1ccc2oc(/N=C(\N)NC(=O)C3CC3)nc2c1	28.6	·	·	50.5*
CN1/C(=C/C(=O)c2nc(S(C)(=O)=O)ncc2Cl)C(C)(C)c2ccccc21	-5.2	1	-2.6	66.7*
CCOC(=O)C(CC(=O)c1ccccc1)CC(=O)c1ccccc1	·	·	·	15.4
Cc1cc2nc(-c3cccnc3SCC(=O)NC3CC3)[nH]c2cc1C	21.3	0.3	70.0*	·
CCOC(=O)[C@]12CCC=C1N(Cc1ccco1)C(=O)[C@H](CC(=O)N1CCOCC1)C2	·	·	·	-2.7
COc1cc(N/C(N)=N/c2nc(C)cc(C)n2)c(OC)cc1Cl	16.2	1.1	-7.7	1.3
N/C(=N\OC(=O)Cc1ccccc1)c1ccccn1	-12.0	0.9	12.0	10.0
COc1ccc(C2=NN(C(=O)CSc3nc(=O)n4cc(C)ccc4n3)C(c3ccc(C)cc3)C2)cc1 (configuration not stated)	·	·	·	-4.3
Cc1nc2ccc(-c3nc4ccc(N)cc4[nH]3)cc2[nH]1	47.4	0.2	78.1*	37.9
O=C(O)c1ccc(C=C(c2nc3ccccc3s2)c2nc3ccccc3s2)cc1	21.0	1	3.6	9.9
COc1ccc2oc(-c3ccccc3)cc(=O)c2c1	·	·	·	71.8*
O=C(OC1CC2CC1[C@H]1CCCCN1C2=O)N1CCN(S(=O)(=O)c2ccccc2)CC1 (some centres not stated)	·	·	·	-17.4
CC1(C(=O)Nc2ccc(F)cc2F)CCN1C(=O)CCC1CCCC1 (configuration not stated)	·	·	·	-0.1
CCn1c(C)nc2cc(NC(=O)Nc3cccc(C(C)=O)c3)ccc21	·	·	·	55.7*
SMILES	PPC-1+TRAIL kill	FLuc act counter	FLuc inhib CS	C8 TRAIL sens
COc1ccccc1-c1nnc(Nc2nc3c(OC)cccc3s2)o1	7.0	0.9	12.5	29.8
COCc1ccc(C(=O)N(C)C2CCCN(Cc3ccccc3F)C2)o1 (configuration not stated)	·	·	·	0.8
CCS(=O)(=O)Nc1ccc(-c2nc3cccnc3s2)cc1	27.0	0.3	67.2*	-15.2
CC(=O)Nc1nc(-c2ccc([N+](=O)[O-])cc2)cs1	16.5	1	-2.9	1.6
COc1c(OC(C)=O)ccc(/C=C/c2ccc3cccc(OCc4ccccc4)c3n2)c1[N+](=O)[O-]	20.6	0.8	18.1	49.4*
Cc1cc(O)c(/C=N/Nc2ccc(F)cc2)c(=O)o1	8.0	0.3	68.0*	-3.4
Cc1cc(/C=N/NC(=O)c2cccc([N+](=O)[O-])c2)c(C)n1-c1ccccc1	25.4	0.3	65.5*	-0.5
COc1ccc(-c2cc(=O)oc3c(O)c(O)ccc23)cc1	·	·	·	1.6
COC(=O)CCC(C)C1CCC2C3C(OC(C)=O)CC4CC(O)CCC4(C)C3CC(O)C12C (configuration not stated)	·	·	·	2.6
CN(C)c1ccc(C=NN2CCCCCC2)cc1	·	·	·	15.4
COc1ccc(CN(CC(=O)NCC2CCCO2)C(=O)CCC(=O)Nc2nccs2)cc1 (configuration not stated)	·	·	·	4.3
NC(=O)c1c(NC(=O)c2ccc(F)cc2)sc2c1CCC2	·	·	·	35.2
CC(C)(C)NC(=O)CN(C(=O)CNS(=O)(=O)c1ccc(Cl)cc1)c1ccc2c(c1)OCCO2	·	·	·	-3.7
CN(Cc1cnc2nc(N)nc(N)c2n1)c1ccc(C(=O)NC(CCC(=O)O)C(=O)O)cc1C(F)(F)F (configuration not stated)	·	·	·	82.3*
